The test system of experiment [1] is A549. Briefly: Induction of mitochondrial membrane potential loss in human A549 cells assessed as cells with depolarized mitochondria by measuring increase in J-monomer green fluorescence intensity at 0.8 uM incubated for 24 hrs by JC1 staining based fluorescence microscopic method (reference value: 1.5%). Format: functional.
The target in experiment [2] is T1, Hsp90 co-chaperone Cdc37 (Homo sapiens) (UniProt Q16543).
T1 sequence (whole entry): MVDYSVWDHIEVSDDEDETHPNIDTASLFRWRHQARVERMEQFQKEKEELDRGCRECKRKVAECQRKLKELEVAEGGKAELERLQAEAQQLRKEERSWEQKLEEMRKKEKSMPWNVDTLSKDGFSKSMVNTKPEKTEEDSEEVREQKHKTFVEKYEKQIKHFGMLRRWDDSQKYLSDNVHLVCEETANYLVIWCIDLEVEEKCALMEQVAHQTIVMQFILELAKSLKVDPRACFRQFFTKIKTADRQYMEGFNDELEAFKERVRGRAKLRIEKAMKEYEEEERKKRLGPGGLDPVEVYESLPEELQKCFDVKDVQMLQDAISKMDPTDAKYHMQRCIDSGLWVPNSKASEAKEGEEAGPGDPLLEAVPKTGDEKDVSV
As to the kind of experiment: Binding affinity to recombinant Cdc37 (unknown origin) assessed as inhibition of biotin labeled 3-[3-cyano-3-(4-fluorophenyl)prop-2-enoyl]oxypropyl(2R,4aS,6aR,6aS,14aS,14bR)-10-hydroxy-2,4a,6a,6a,9,14a-hexamethyl-11-oxo-1,3,4,5,6,13,14,14b-octahydropicene-2-carboxylate binding to enzyme at 0.25 to 0.5 uM incubated with compound for 2 hrs before or after incubation with biotin labeled 3-[3-cyano-3-(4-fluorophenyl)prop-2-enoyl]oxypropyl(2R,4aS,6aR,6aS,14aS,14bR)-10-hydroxy-2,4a,6a,6a,9,14a-hexamethyl-11-oxo-1,3,4,5,6,13,14,14b-octahydropicene-2-carboxylate for 2 hrs by pull down assay based immunoblot analysis. In a few lines:
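Recombinant Cdc37 ([…]) incubated with varying compound concentrations for 2 h, either before or after a 2 h incubation with biotinylated probe (0.5 μM) at 10 °C. Biotin alone served as control. Probe-bound protein captured on streptavidin beads, and input and bound fractions immunoblotted.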
On the technique in general: A western blot detects proteins with antibodies after separation by electrophoresis.

Experiment [3] has as its target T1, Hsp90 co-chaperone Cdc37 (Homo sapiens). As to the kind of experiment: Inhibition of Cdc37 in human A549 cells assessed as disruption of HSP90 alpha-Cdc37 interaction by measuring decrease in Cdc37 protein level at 5 uM incubated for 6 hrs by immunoprecipitation based immunoblot analysis. Format: cell-based. In a few lines: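 A549 cells (5×10^5 per 6 cm dish) were grown 24 h, then treated with 5 μM compound or DMSO for 6 h. Lysates were immunoprecipitated with Hsp90α antibody, and co-precipitated Cdc37 and Hsp90 were detected by Western blot. Mean ± SD, n = 3.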

The target is the same in experiment [4]. Briefly: Binding affinity to full length CDC37 (unknown origin) assessed as reduction in absorption at 440 nm reaching equilibrium within 15 mins at 100 uM by UV absorption analysis. To be noted: in the assay text read “within 5 mins” for “within 15 mins”. The gist of the method: (§1)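 Compound (100 μM) mixed with GSH (100 μM), Cdc37 (1.5 μM) or Hsp90 (1.5 μM) in PBS containing 1% DMSO, incubated at 37 °C for 0, 5, 15 and 30 min. UV spectra scanned 200-500 nm, with absorbance at 440 nm compared against the 0 min value (A/A0). Mean ± SD, n = 3.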

For experiment [5], the system named is A549. Briefly: Induction of cell cycle arrest in human A549 cells assessed as accumulation at S phase at 0.4 uM incubated for 24 hrs by PI staining based flow cytometric analysis (reference value: 27.59%). Type of experiment: functional. In a few lines:
(§2)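 A549 cells (4×10^5 per 6 cm dish) were grown 24 h, then exposed to compound (0.2, 0.4, 0.8 μM) or DMSO for 24 h. Cells fixed in 75% ethanol at −20 °C for at least 12 h, treated with RNase A at 37 °C for 30 min, then stained with PI for 15 min in the dark. Analysed by flow cytometry, mean ± SD, n = 3.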
For orientation: Flow cytometry measures light scatter and fluorescence of single cells or particles in a stream.

For experiment [6], the target named is T1, Hsp90 co-chaperone Cdc37 (Homo sapiens). Briefly: Binding affinity to Cdc37 in human A549 cells assessed as inhibition of HSP90-Cdc37 interaction by measuring decrease in CDK4 protein level at 5 uM incubated for 12 hrs by Western blot analysis. Type of experiment: cell-based. In a few lines: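 A549 cells seeded 5×10^5 per 6 cm dish, grown 12 h, then exposed to compound or DMSO for 12 h. Lysates adjusted to 3 mg/ml protein (BCA), run on 10% SDS-PAGE, immunoblotted for p-Akt and Cdk4. Band levels quantified against Hsp90 loading control. Three separate experiments, mean ± SD.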

Experiment [7] concerns A549. As to the kind of experiment: Antiproliferative activity against human A549 cells assessed as inhibition of cell growth at 1.5 uM incubated for 48 hrs by MTT assay relative to control. Type of experiment: functional. Particulars: A549, 48 h, read-out: GI.
For experiment [8], the system named is A549. Briefly: Induction of apoptosis in human A549 cells assessed as late apoptotic cells at 0.6 uM incubated for 48 hrs by Annexin V-FITC and PI staining based flow cytometric analysis (reference value: 3.0%). Format: functional.
Experiment [9] deals with A549. As to the kind of experiment: Induction of cell cycle arrest in human A549 cells assessed as accumulation at G1 phase at 0.4 uM incubated for 24 hrs by PI staining based flow cytometric analysis (reference value: 60.14%). Format: functional. The gist of the method:
as §2

The test system of experiment [10] is A549. As to the kind of experiment: Induction of morphological apoptosis in human A549 cells assessed as increase in cells with chromatin condensation at 0.3 to 1.2 uM incubated for 48 hrs by Hoechst 33342 and PI staining based fluorescence microscopic method. Type of experiment: functional, cell-based. The gist of the method: (§3)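 A549 cells (4×10^5 per 6 cm dish) were grown 24 h, then exposed to compound at the indicated concentrations or DMSO for 48 h. After PBS washes, cells were stained with Hoechst 33342 (10 µg/ml) plus PI for 5 min at room temperature in the dark and imaged by fluorescence microscopy for nuclear morphology.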

The test system of experiment [11] is A549. As to the kind of experiment: Induction of morphological apoptosis in human A549 cells assessed as increase in cells with nuclear fragmentation at 0.3 to 1.2 uM incubated for 48 hrs by Hoechst 33342 and PI staining based fluorescence microscopic method. Type of experiment: functional, cell-based. The gist of the method: as §3
The test system of experiment [12] is A549. Briefly: Induction of mitochondrial membrane potential loss in human A549 cells assessed as cells with depolarized mitochondria by measuring increase in J-monomer green fluorescence intensity at 0.4 uM incubated for 24 hrs by JC1 staining based fluorescence microscopic method (reference value: 1.5%). Format: functional.
In experiment [13] the test system is A549. As to the kind of experiment: Induction of apoptosis in human A549 cells assessed as viable cells at 0.6 uM incubated for 48 hrs by Annexin V-FITC and PI staining based flow cytometric analysis (reference value: 95.5%). Type of experiment: functional. To be noted: A549, 48 h, read-out: Activity.
Experiment [14] deals with A549. Briefly: Induction of cell cycle arrest in human A549 cells assessed as accumulation at G2 phase at 0.8 uM incubated for 24 hrs by PI staining based flow cytometric analysis (reference value: 19.37%). Type of experiment: functional. In a few lines:
as §2

The target in experiment [15] is Heat shock protein HSP 90-alpha (Homo sapiens) (UniProt P07900). As to the kind of experiment: Binding affinity to full length Hsp90alpha (unknown origin) assessed as reduction in absorption at 440 nm reaching equilibrium within 5 mins at 100 uM by UV absorption analysis. Particulars: in the assay text read “within 15 mins” for “within 5 mins”. In a few lines: as §1

Experiment [16] deals with A549. Briefly: Antiproliferative activity against human A549 cells assessed as inhibition of cell growth at 0.5 uM incubated for 48 hrs in presence of methyl thioglycolate by MTT assay relative to control. Format: functional. Particulars: A549, 48 h, read-out: GI. (In general: Tetrazolium assays rely on reduction of a dye to a coloured formazan, in cell work by metabolically active cells.)

Experiment [17] concerns A549. As to the kind of experiment: Induction of cell cycle arrest in human A549 cells assessed as accumulation at G2 phase at 0.4 uM incubated for 24 hrs by PI staining based flow cytometric analysis (reference value: 19.37%). Type of experiment: functional. In a few lines: as §2

Activity calls are given as the source filed them. The calls are words filed in the database; no cut-off is given here.

Turning to `CC1=C(O)C(=O)C=C2C1=CC=C1[C@@]2(C)CC[C@@]2(C)[C@@H]3C[C@](C)(C(=O)OCCCOC(=O)/C=C(\C#N)c4ccc(F)cc4)CC[C@]3(C)CC[C@]12C`, the Activity was 26.2% in [1]; 23.34% in experiment [5]; 16.9% in experiment [8]; 67.51% in experiment [9]; 18.7% in [12]; 15.55% in experiment [14]. Besides, the Activity in experiment [17] turned out to be 16%. Also, the outcome in experiment [2], in [4], in experiment [10], in experiment [11] and in experiment [15] was Active. Also, the inhibition entry in experiment [3] and in [6] was “Active” in each case. Moreover, the inhibition of growth at 1.5 µM in experiment [7] was 78.5%. In addition, the viability at 0.6 µM in experiment [13] was found to be 71.2%. For the same compound, the inhibition of growth at 0.5 µM in experiment [16] came to 68.3%.

For the origin of these results see ChEMBL document CHEMBL4376838, “Discovery of Novel Celastrol Derivatives as Hsp90-Cdc37 Interaction Disruptors with Antitumor Activity” (J Med Chem, 2019).
